What was measured:
Rattus norvegicus [1] = assay: Biodistribution in thyroid 24 hours after iv injection in walker tumor bearing rat; assay type: ADME, organism-based, Thyroid gland; conditions: in vivo
Procedure, shortened: (§1)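 Female Sprague–Dawley rats (200–250 g) were inoculated in the right hind limb with 5.0 × 10⁶ Walker 256 cells in saline and used 6–10 days later, when tumors averaged 10 g. The radioiodinated agent, in 2–3% Tween-20/saline after ethanol removal, was given as 5–10 μCi in 0.5 mL by tail vein to anesthetized rats. Tissues were dissected, weighed and counted with decay correction. Values are % ID/g, mean ± SEM, n = 3.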

Rattus norvegicus [2] = assay: Biodistribution in thyroid 48 hours after iv injection in walker tumor bearing rat; assay type: ADME, organism-based, Thyroid gland; conditions: in vivo; procedure, shortened: as §1
Rattus norvegicus [3] = assay: Biodistribution in tumor 24 hours after iv injection in walker tumor bearing rat; assay type: ADME, organism-based; conditions: in vivo; procedure, shortened: as §1
Rattus norvegicus [4] = assay: Biodistribution in tumor 48 hours after iv injection in walker tumor bearing rat; assay type: ADME, organism-based; conditions: in vivo; procedure, shortened: as §1
Rattus norvegicus [5] = assay: Ratio of the biodistribution in tumor to blood 24 hours after iv injection in walker tumor bearing rat; assay type: ADME, organism-based; conditions: tumour
Procedure, shortened: (§2)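 Walker 256 tumor-bearing female Sprague–Dawley rats were given 5–10 μCi of radioiodinated agent in Tween-20/saline iv by tail vein (n = 3 per time point). After dissection and decay-corrected counting, tumor % ID/g was divided by blood or liver % ID/g.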

Rattus norvegicus [6] = assay: Ratio of the biodistribution in tumor to blood 48 hours after iv injection in walker tumor bearing rat; assay type: ADME, organism-based; conditions: in vivo; procedure, shortened: as §2
Rattus norvegicus [7] = assay: Ratio of the biodistribution in tumor to liver 48 hours after iv injection in walker tumor bearing rat; assay type: ADME, organism-based; conditions: in vivo; procedure, shortened: as §2
Rattus norvegicus [8] = assay: Biodistribution in blood 24 hours after iv injection in walker tumor bearing rat; assay type: ADME, organism-based; conditions: in vivo; procedure, shortened: as §1
Rattus norvegicus [9] = assay: Biodistribution in blood 48 hours after iv injection in walker tumor bearing rat; assay type: ADME, organism-based; conditions: in vivo; procedure, shortened: as §1
Rattus norvegicus [10] = assay: Biodistribution in duodenum 48 hours after iv injection in walker tumor bearing rat; assay type: ADME, organism-based; conditions: in vivo; procedure, shortened: as §1
Rattus norvegicus [11] = assay: Biodistribution in injected site 24 hours after iv injection in walker tumor bearing rat; assay type: ADME, organism-based; conditions: in vivo; procedure, shortened: as §1
Rattus norvegicus [12] = assay: Biodistribution in injected site 48 hours after iv injection in walker tumor bearing rat; assay type: ADME, organism-based; conditions: in vivo; procedure, shortened: as §1
Rattus norvegicus [13] = assay: Biodistribution in kidney 24 hours after iv injection in walker tumor bearing rat; assay type: ADME, organism-based; conditions: in vivo; procedure, shortened: as §1
Rattus norvegicus [14] = assay: Biodistribution in kidney 48 hours after iv injection in walker tumor bearing rat; assay type: ADME, organism-based; conditions: in vivo; procedure, shortened: as §1
Rattus norvegicus [15] = assay: Biodistribution in liver 24 hours after iv injection in walker tumor bearing rat; assay type: ADME, organism-based; conditions: in vivo; procedure, shortened: as §1
Rattus norvegicus [16] = assay: Biodistribution in liver 48 hours after iv injection in walker tumor bearing rat; assay type: ADME, organism-based; conditions: in vivo; procedure, shortened: as §1
Rattus norvegicus [17] = assay: Biodistribution in lung 24 hours after iv injection in walker tumor bearing rat; assay type: ADME, organism-based; conditions: in vivo; procedure, shortened: as §1
Rattus norvegicus [18] = assay: Biodistribution in lung 48 hours after iv injection in walker tumor bearing rat; assay type: ADME, organism-based; conditions: in vivo; procedure, shortened: as §1
Rattus norvegicus [19] = assay: Biodistribution in muscle 24 hours after iv injection in walker tumor bearing rat; assay type: ADME, organism-based, Muscle tissue; conditions: in vivo; procedure, shortened: as §1
Rattus norvegicus [20] = assay: Biodistribution in muscle 48 hours after iv injection in walker tumor bearing rat; assay type: ADME, organism-based, Muscle tissue; conditions: in vivo; procedure, shortened: as §1
Rattus norvegicus [21] = assay: Biodistribution in ovary 24 hours after iv injection in walker tumor bearing rat; assay type: ADME, organism-based, Female gonad; conditions: in vivo; procedure, shortened: as §1
Rattus norvegicus [22] = assay: Biodistribution in ovary 48 hours after iv injection in walker tumor bearing rat; assay type: ADME, organism-based, Female gonad; conditions: in vivo; procedure, shortened: as §1
Rattus norvegicus [23] = assay: Biodistribution in plasma 24 hours after iv injection in walker tumor bearing rat; assay type: ADME, organism-based; conditions: in vivo; procedure, shortened: as §1
Rattus norvegicus [24] = assay: Biodistribution in plasma 48 hours after iv injection in walker tumor bearing rat; assay type: ADME, organism-based; conditions: in vivo; procedure, shortened: as §1
Rattus norvegicus [25] = assay: Biodistribution in spleen 24 hours after iv injection in walker tumor bearing rat; assay type: ADME, organism-based; conditions: in vivo; procedure, shortened: as §1
Rattus norvegicus [26] = assay: Biodistribution in spleen 48 hours after iv injection in walker tumor bearing rat; assay type: ADME, organism-based; conditions: in vivo; procedure, shortened: as §1
Rattus norvegicus [27] = assay: Ratio of the biodistribution in tumor to liver 24 hours after iv injection in walker tumor bearing rat; assay type: ADME, organism-based; conditions: in vivo; procedure, shortened: as §2
Rattus norvegicus [28] = assay: Biodistribution in duodenum 24 hours after iv injection in walker tumor bearing rat; assay type: ADME, organism-based; conditions: in vivo; procedure, shortened: as §1

| SMILES | ID/g (Rattus norvegicus [1]) [%] | ID/g (Rattus norvegicus [2]) [%] | ID/g (Rattus norvegicus [3]) [%] | ID/g (Rattus norvegicus [4]) [%] | ID/g (Rattus norvegicus [5]) | ID/g (Rattus norvegicus [6]) | ID/g (Rattus norvegicus [7]) | ID/g (Rattus norvegicus [8]) [%] | ID/g (Rattus norvegicus [9]) [%] | ID/g (Rattus norvegicus [10]) [%] | ID/g (Rattus norvegicus [11]) [%] | ID/g (Rattus norvegicus [12]) [%] | ID/g (Rattus norvegicus [13]) [%] | ID/g (Rattus norvegicus [14]) [%] | ID/g (Rattus norvegicus [15]) [%] | ID/g (Rattus norvegicus [16]) [%] | ID/g (Rattus norvegicus [17]) [%] | ID/g (Rattus norvegicus [18]) [%] | ID/g (Rattus norvegicus [19]) [%] | ID/g (Rattus norvegicus [20]) [%] | further results |
| --- | --- | --- | --- | --- | --- | --- | --- | --- | --- | --- | --- | --- | --- | --- | --- | --- | --- | --- | --- | --- | --- |
| CO[C@@H](COCCCCCCCCCCCCc1cccc(I)c1)COP(=O)([O-])OCC[N+](C)(C)C | 10.33 | 13.69 | 0.78 | 0.45 | 11.1 | 15 | 2 | 0.07 | 0.03 | 0.23 | 0.26 | 0.24 | 0.37 | 0.16 | 0.53 | 0.23 | 0.35 | 0.14 | 0.05 | 0.02 | ID/g (Rattus norvegicus [21]): 0.31%; ID/g (Rattus norvegicus [22]): 0.14%; ID/g (Rattus norvegicus [23]): 0.06%; ID/g (Rattus norvegicus [24]): 0.03%; ID/g (Rattus norvegicus [25]): 0.43%; ID/g (Rattus norvegicus [26]): 0.1%; ID/g (Rattus norvegicus [27]): 1.5; ID/g (Rattus norvegicus [28]): 1.04% |
| CO[C@H](COCCCCCCCCCCCCc1cccc(I)c1)COP(=O)([O-])OCC[N+](C)(C)C | 23.81 | 24.11 | 0.55 | 0.43 | 11 | 14.3 | 1.7 | 0.05 | 0.03 | 0.34 | 0.23 | 0.25 | 0.33 | 0.2 | 0.52 | 0.25 | 0.29 | 0.14 | 0.04 | 0.02 | ID/g (Rattus norvegicus [21]): 0.28%; ID/g (Rattus norvegicus [22]): 0.14%; ID/g (Rattus norvegicus [23]): 0.06%; ID/g (Rattus norvegicus [24]): 0.03%; ID/g (Rattus norvegicus [25]): 0.37%; ID/g (Rattus norvegicus [26]): 0.1%; ID/g (Rattus norvegicus [27]): 1.1; ID/g (Rattus norvegicus [28]): 0.73% |
| COC(COCCCCCCCCCCCCc1cccc(I)c1)COP(=O)([O-])OCC[N+](C)(C)C (racemic) | 47.22 | 24.44 | 0.85 | 0.56 | 12.1 | 11.2 | 1.6 | 0.07 | 0.05 | 0.44 | 0.24 | 0.17 | 0.46 | 0.24 | 0.81 | 0.35 | 0.34 | 0.2 | 0.04 | 0.03 | ID/g (Rattus norvegicus [21]): 0.37%; ID/g (Rattus norvegicus [22]): 0.27%; ID/g (Rattus norvegicus [23]): 0.1%; ID/g (Rattus norvegicus [24]): 0.05%; ID/g (Rattus norvegicus [25]): 0.42%; ID/g (Rattus norvegicus [26]): 0.17%; ID/g (Rattus norvegicus [27]): 1.1; ID/g (Rattus norvegicus [28]): 1.12% |
